Columns and labels:
[1] = molecular target: T1, DAGL-α (Mus musculus, UniProt Q6WQJ1); type: biochemical; conditions: ratio of kinact versus KT109 and DH376
T1 sequence (Q6WQJ1 1-1044): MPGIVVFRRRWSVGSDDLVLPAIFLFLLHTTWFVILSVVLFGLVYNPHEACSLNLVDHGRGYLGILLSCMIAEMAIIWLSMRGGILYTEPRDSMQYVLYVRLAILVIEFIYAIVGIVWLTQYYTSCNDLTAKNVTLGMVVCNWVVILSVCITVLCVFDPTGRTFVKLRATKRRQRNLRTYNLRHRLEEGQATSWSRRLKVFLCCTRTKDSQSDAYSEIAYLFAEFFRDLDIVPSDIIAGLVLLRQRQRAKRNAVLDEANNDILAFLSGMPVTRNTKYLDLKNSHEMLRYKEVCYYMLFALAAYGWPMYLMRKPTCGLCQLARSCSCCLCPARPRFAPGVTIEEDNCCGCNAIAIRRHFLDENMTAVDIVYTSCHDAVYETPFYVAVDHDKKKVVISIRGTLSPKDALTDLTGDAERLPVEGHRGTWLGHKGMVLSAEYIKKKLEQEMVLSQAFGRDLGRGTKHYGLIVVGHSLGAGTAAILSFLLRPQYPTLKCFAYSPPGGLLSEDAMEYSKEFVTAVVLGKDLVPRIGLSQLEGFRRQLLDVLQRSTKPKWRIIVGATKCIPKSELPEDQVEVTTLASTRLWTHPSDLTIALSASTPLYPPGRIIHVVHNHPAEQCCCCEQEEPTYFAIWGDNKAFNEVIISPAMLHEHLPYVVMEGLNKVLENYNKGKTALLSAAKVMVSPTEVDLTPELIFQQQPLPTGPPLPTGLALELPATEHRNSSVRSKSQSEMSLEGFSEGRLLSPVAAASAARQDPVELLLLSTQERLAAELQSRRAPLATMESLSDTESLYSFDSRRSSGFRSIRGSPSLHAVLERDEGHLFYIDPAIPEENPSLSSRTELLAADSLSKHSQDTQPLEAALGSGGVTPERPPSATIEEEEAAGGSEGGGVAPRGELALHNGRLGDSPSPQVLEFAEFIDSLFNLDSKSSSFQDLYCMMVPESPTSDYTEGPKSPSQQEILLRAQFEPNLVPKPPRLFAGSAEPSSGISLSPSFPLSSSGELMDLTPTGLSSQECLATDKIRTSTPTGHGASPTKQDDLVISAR

[2] = molecular target: T2, mDAGL-α (Mus musculus, UniProt Q6WQJ1); test: Standard PNP-butyrate surrogate substrate assay; type: biochemical
T2 sequence (Q6WQJ1 1-1044): T1 sequence (Q6WQJ1 1-1044)
Outline: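 Membrane fraction of HEK293T cells transiently transfected with mDAGL-α, 0.05 μg/μL final, in 50 mM Hepes pH 7.2. Inhibitor in DMSO preincubated 20 min, then PNP-butyrate added (0.3 mM final; 5% DMSO final). OD 420 nm read after 30 min at 20 °C. Data corrected for 10 μM THL background and normalized to DMSO control. N = 2, n = 2; plates kept if Z′ > 0.6.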

Row | SMILES | inactivation rate (kinact) times higher than for KT109 and DH376 [1] | potency in the standard surrogate substrate assay (in words) [2]
1 | O=C(N1CCCC[C@@H]1Cc1ccccc1)n1cc(C(O)(c2ccc(F)cc2)c2ccc(F)cc2)nn1 [Compound 2, (R)-(2-Benzylpiperidin-1-yl)(4-(bis(4-fluorophenyl)(hydroxy)methyl)-1H-1,2,3-triazol-1-yl)methanone] | 2–3 times | low nanomolar
2 | O=C(N1CCCC[C@@H]1Cc1ccccc1)n1ncc(C(O)(c2ccc(F)cc2)c2ccc(F)cc2)n1 [Compound 1, (R)-(2-Benzylpiperidin-1-yl)(4-(bis(4-fluorophenyl)(hydroxy)methyl)-2H-1,2,3-triazol-2-yl)methanone] | 2–3 times | low nanomolar

— publication PMC6745892 (Journal of Medicinal Chemistry, 2019)
